Source: PubChem (several laboratories)
SKKanGAS inh: inhibitors of SKKanGAS S. pyogenes growth in kanamycin (SK-promoter or general growth effect) | inhibition, % at 7.5 µM | 300,000 compounds, 1.3% hits | BacTiter-Glo, 6 h;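 active means mean replicate score, as percent of positive control median, at least 50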;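 further: strain carries kanamycin resistance gene driven by streptokinase promoter and grows in 40 µg/ml kanamycin; loss of luminescence reflects streptokinase promoter inhibition or plain growth inhibition; 0% = median of DMSO wells and 100% = positive control at its reference dose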
Beta apoptosis: beta cell apoptosis inhibition. INS-1E cytokine-induced death, ATP luminescence, 48 h; percent of positive-control rescue, neutral wells zero. 300,000 compounds, 0.8% hits. protection from apoptosis, % (no concentration beside the values);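 active means Every replicate reaches about 75%, or at least half do and their mean reaches it too, limit read from the data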;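 further: 0% = cytokine-treated negative control wells and 100% = positive control rescue; higher means more ATP so stronger rescue from cytokine killing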
CSC inhib: cancer stem cell inhibition. 300,000 compounds, 1.1% hits. cancer stem cell-like cells viability, luminescence. inhibition, % at 7.5 µM; in the data active means inhibition above about 75%; tested in HMLE shEcad cells
T cruzi repl: T. cruzi replication inhibition | T. cruzi beta-gal in NIH3T3, luminescence, 90 h | inhibition, % (no concentration beside the values) | 300,000 compounds, 1.4% hits;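 active means mean inhibition across valid replicates above about 55%, limit read from the data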;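 further: signal also drops with host cell toxicity which is not excluded here; 0% = plate median of DMSO wells and 100% = zero luminescence signal; higher percent means less beta-gal luminescence so fewer parasites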
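Read-out: Parasite load inhibition, % | Test system: Mouse NIH/3T3 fibroblasts infected with β-gal-expressing T. cruzi Tulahuen C4 | Amount: 5,000 cells/well | Medium: DMEM, 2% fetal bovine serum | Signal: GalScreen β-gal luminescence, detergent lysis, 60 min | Timing: 3 h attach, ≥90 h co-culture | Also added: Tulahuen C4 trypomastigotes, 5000/well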
Mdm2 MdmX PPI: disrupts the human Mdm2-MdmX interaction | SaOS-2 split-luciferase Mdm2/MdmX complementation, luminescence | AID 485346 | O15151+Q00987 | 330,000 compounds, 3% hits | inhibition, % at 8 µM;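 active means inhibition of at least 50% at 8 µM in the primary screen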
Target sequence (O15151 whole entry, looked up): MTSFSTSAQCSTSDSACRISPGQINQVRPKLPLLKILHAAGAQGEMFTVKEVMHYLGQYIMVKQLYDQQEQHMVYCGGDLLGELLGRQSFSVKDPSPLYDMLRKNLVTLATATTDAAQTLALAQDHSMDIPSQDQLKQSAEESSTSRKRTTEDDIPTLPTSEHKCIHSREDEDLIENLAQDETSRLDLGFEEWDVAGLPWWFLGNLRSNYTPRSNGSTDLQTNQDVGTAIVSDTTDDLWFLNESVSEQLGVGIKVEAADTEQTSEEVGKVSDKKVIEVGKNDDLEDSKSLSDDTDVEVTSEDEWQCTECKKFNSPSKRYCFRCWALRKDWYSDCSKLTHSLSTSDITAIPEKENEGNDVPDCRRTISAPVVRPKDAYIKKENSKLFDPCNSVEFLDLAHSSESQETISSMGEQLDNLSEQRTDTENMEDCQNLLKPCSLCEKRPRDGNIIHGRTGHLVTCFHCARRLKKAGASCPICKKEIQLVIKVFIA
Target sequence (Q00987 whole entry, looked up): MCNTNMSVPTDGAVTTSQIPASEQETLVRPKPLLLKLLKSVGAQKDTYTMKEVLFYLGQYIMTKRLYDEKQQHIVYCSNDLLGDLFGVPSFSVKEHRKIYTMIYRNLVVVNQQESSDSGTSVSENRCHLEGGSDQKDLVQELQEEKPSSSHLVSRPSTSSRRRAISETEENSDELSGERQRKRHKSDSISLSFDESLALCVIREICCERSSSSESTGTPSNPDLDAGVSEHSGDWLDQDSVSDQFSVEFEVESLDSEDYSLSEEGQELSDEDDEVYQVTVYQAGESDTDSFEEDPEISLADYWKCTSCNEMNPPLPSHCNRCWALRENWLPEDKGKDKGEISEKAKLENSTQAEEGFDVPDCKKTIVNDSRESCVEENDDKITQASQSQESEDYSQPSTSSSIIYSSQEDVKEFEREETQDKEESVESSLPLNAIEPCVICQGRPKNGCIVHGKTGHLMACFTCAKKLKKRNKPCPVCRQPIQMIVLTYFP
Lmaj promast: inhibitors of Leishmania major promastigote growth | inhibition, % at 10 µM | Leishmania major promastigotes, resazurin fluorescence viability | 200,000 compounds, 9% hits; in the data active means inhibition above about 50%;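 further: promastigotes grown with compound for 44 hours at 28 °C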
Numbers without * were called inactive. An excerpt weighted towards active compounds, which were near 9.4% of everything screened.

Results for C=CCc1ccc(OCC(O)CN2CCC(Cc3ccccc3)CC2)c(OC)c1 (stereo not given) ?
SKKanGAS inh: 3; Beta apoptosis: 14; CSC inhib: 1; T cruzi repl: 22; Mdm2 MdmX PPI: 27; Lmaj promast: 100*

Results for Cc1ccc(S(=O)(=O)N2CCN(C(=O)c3cccs3)CC2)c(C)c1 ?
SKKanGAS inh: -14; Beta apoptosis: 3; CSC inhib: -14; T cruzi repl: 14; Mdm2 MdmX PPI: 2; Lmaj promast: 1

How did S=C1NC[C@H](c2ccccc2)N1CCCCC1CCCCC1 do in these assays?
SKKanGAS inh: 16; Beta apoptosis: 0; CSC inhib: 12; T cruzi repl: 6; Mdm2 MdmX PPI: 3

How did Cc1nc(SCC(=O)NCc2ccco2)c2c(=O)n(C)c(=O)n(CC(C)C)c2n1 do in these assays?
SKKanGAS inh: 5; Beta apoptosis: 3; CSC inhib: -5; T cruzi repl: 19; Mdm2 MdmX PPI: 21; Lmaj promast: -8

What do the screens show for `COc1cc2[nH]c(=O)n(C3CCCCC3)c(=O)c2cc1OC`?
SKKanGAS inh: -5; Beta apoptosis: -5; CSC inhib: -1; T cruzi repl: -1; Mdm2 MdmX PPI: 6; Lmaj promast: 50*

What do the screens show for `Cc1nc([N+](=O)[O-])cn1CC(=O)c1ccc(Cl)cc1`?
SKKanGAS inh: -10; Beta apoptosis: -4; CSC inhib: 5; T cruzi repl: 4; Mdm2 MdmX PPI: 3

What do the screens show for `CC1(C)N=C(N)N=C(N)N1c1ccccc1`?
SKKanGAS inh: 105*; Beta apoptosis: 18; CSC inhib: 0; T cruzi repl: -4; Mdm2 MdmX PPI: -4; Lmaj promast: -3

Results for Cc1cccc(CCNC(=O)C2CCN(S(=O)(=O)N3CCOCC3)CC2)c1 ?
SKKanGAS inh: -10; Beta apoptosis: -2; CSC inhib: -5; T cruzi repl: -1; Mdm2 MdmX PPI: 7

What do the screens show for `Cc1nc([N+](=O)[O-])c(Br)n1CC(=O)c1ccccc1`?
SKKanGAS inh: -1; Beta apoptosis: -4; CSC inhib: -3; T cruzi repl: 2; Mdm2 MdmX PPI: -3; Lmaj promast: 96*

What do the screens show for `COCCOc1cc2ncnc(N3CCC(C(=O)O)CC3)c2cc1OCCOC`?
SKKanGAS inh: 1; CSC inhib: 8; T cruzi repl: -1; Mdm2 MdmX PPI: -22

What do the screens show for `O=C(NCCCn1ccnc1)c1cc(-c2ccc(Cl)cc2)nc2ccccc12`?
SKKanGAS inh: -4; Beta apoptosis: 5; CSC inhib: -15; T cruzi repl: -1; Mdm2 MdmX PPI: -3; Lmaj promast: 98*

Results for C#CC[N+]1(CC#Cc2ccccc2)CCOCC1 ?
SKKanGAS inh: -3; Beta apoptosis: -2; CSC inhib: 11; T cruzi repl: -5; Mdm2 MdmX PPI: -7; Lmaj promast: -4

How did CCCc1ccc2oc(C(=O)N(C)CCn3ccnc3C)c(C)c2c1 do in these assays?
SKKanGAS inh: 0; Beta apoptosis: 0; CSC inhib: 67; T cruzi repl: 6; Mdm2 MdmX PPI: 1

Results for Oc1[nH]c(=S)sc1/C=C1\C(c2ccccc2)=Nc2ccccc21 ?
SKKanGAS inh: 76*; Beta apoptosis: -4; CSC inhib: 48; T cruzi repl: 36; Lmaj promast: 83*

Results for O=C(/C=C/c1cn(-c2ccccc2)nc1-c1cccnc1)N1CCCCC1 ?
SKKanGAS inh: 2; Beta apoptosis: 9; CSC inhib: -1; T cruzi repl: 20; Mdm2 MdmX PPI: 12; Lmaj promast: 12

Results for OC1(c2ccc(F)cc2)CCN(Cc2cccnc2)CC1 ?
SKKanGAS inh: 2; Beta apoptosis: -2; CSC inhib: -6; T cruzi repl: 9; Mdm2 MdmX PPI: 6

Results for COc1ccc(NC(=O)c2cc3ccccc3cc2O)cc1 ?
SKKanGAS inh: 27; Beta apoptosis: -11; CSC inhib: 87*; T cruzi repl: 18; Mdm2 MdmX PPI: -57

Results for CC(CCc1ccccc1)NC(=O)CN1CCN(Cc2ccccc2)C1=O (stereo not given) ?
SKKanGAS inh: -1; Beta apoptosis: 2; CSC inhib: -6; T cruzi repl: 4; Mdm2 MdmX PPI: 21; Lmaj promast: -4

Results for COc1ccc(C)cc1N1C(=N)/C(=C2/Nc3ccccc3S2)C(c2ccccc2)C1=O (stereo not given) ?
Beta apoptosis: -3; CSC inhib: 112*; Lmaj promast: 100*

What do the screens show for `O=C(Nc1ccccc1)C1=C[C@@H](c2ccc(Br)cc2)C[C@@H](OCc2ccc(CO)cc2)O1`?
SKKanGAS inh: 11; Beta apoptosis: 3; CSC inhib: 70; T cruzi repl: 39; Mdm2 MdmX PPI: 13; Lmaj promast: 56*

What do the screens show for `N#CCc1nn2c(-c3ccccc3)ccnc2c1C#N`?
SKKanGAS inh: -2; Beta apoptosis: 4; CSC inhib: 2; T cruzi repl: 11; Mdm2 MdmX PPI: 7

How did CN(C(=O)CCl)C1CCCc2ccccc21 (stereo not given) do in these assays?
Lmaj promast: 86*

Results for Cn1c2c(c(=O)n(C)c1=O)NC1(N2)C(=O)Nc2ccccc21 (stereo not given) ?
SKKanGAS inh: 1; Beta apoptosis: 0; CSC inhib: -4; T cruzi repl: 0; Mdm2 MdmX PPI: 10

Results for COc1ccc(/C=C/C(=O)NC(=S)N2CCN(c3ccccc3OC)CC2)cc1 ?
SKKanGAS inh: 59*; Beta apoptosis: -6; CSC inhib: 0; T cruzi repl: -9; Mdm2 MdmX PPI: -44

How did O=C(CC1CC2CCC1C2)NCCc1ccc(Cl)cc1 (stereo not given) do in these assays?
SKKanGAS inh: -5; Beta apoptosis: 85*; CSC inhib: -4; T cruzi repl: 5; Mdm2 MdmX PPI: 6

Results for Cc1ccc(NC(=O)CSc2nnc(-c3ccco3)c(-c3ccco3)n2)cc1 ?
SKKanGAS inh: 6; Beta apoptosis: -6; CSC inhib: -15; T cruzi repl: 19; Mdm2 MdmX PPI: 43; Lmaj promast: 96*

Results for Cc1ccc(NC(=O)CCCN2C(=S)NC(C)(C)CC2C)cc1 (stereo not given) ?
SKKanGAS inh: 0; Beta apoptosis: -6; CSC inhib: 4; T cruzi repl: -4; Mdm2 MdmX PPI: -31; Lmaj promast: -4

Results for COc1ccc(CC(NC(C)=O)C(=O)NC2CCN(C(=O)c3ccccc3F)CC2)cc1 (stereo not given) ?
SKKanGAS inh: -1; Beta apoptosis: 4; CSC inhib: -8; T cruzi repl: -3; Mdm2 MdmX PPI: 1

Results for CCOC(=O)C1=C(C)NC2=C(C(=O)CCC2)C1c1cc(OC)ccc1OC (stereo not given) ?
SKKanGAS inh: -3; Beta apoptosis: -4; CSC inhib: 11; T cruzi repl: 17; Mdm2 MdmX PPI: -5; Lmaj promast: 0

How did CNC(=O)c1c(NC(=O)c2ccc(N3C(=O)CCC3=O)cc2)sc2c1CCC(C)C2 (stereo not given) do in these assays?
SKKanGAS inh: 61*; Beta apoptosis: 0; CSC inhib: -5; T cruzi repl: -4; Mdm2 MdmX PPI: 13

How did CCCNC(=O)CN(C)S(=O)(=O)c1ccc(F)cc1 do in these assays?
SKKanGAS inh: -1; Beta apoptosis: -9; CSC inhib: 8; T cruzi repl: 1; Mdm2 MdmX PPI: 6; Lmaj promast: 64*
